ChEMBL document CHEMBL1137147, “Low molecular weight thrombin inhibitors with excellent potency, metabolic stability, and oral bioavailability” (Bioorg Med Chem Lett, 2004)

Key:
Prothrombin = Prothrombin (Homo sapiens, UniProt P00734); experiment: Inhibition constant against human Thrombin
[1] = Percent free human plasma protein binding after administration of the compound; format: functional
Rattus norvegicus [2] = experiment: Effect (10 ug/kg/min) on FeCl3 induced clot formation on carotid artery, expressed as no. of vessel occlusions out of 5 rats; format: functional
Summary of the method: (§1)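 Anesthetized rats given test compound by intravenous infusion at 10 µg/kg/min for 180 min. Topical FeCl3 applied to the carotid artery at 120 min post dose, then carotid blood flow monitored for 60 min. Result is the number of animals with occluded vessels (n = 5 or 6).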

[3] = Plasma half life in dog when administered 1 mg/kg perorally; format: ADME, organism-based, Canis lupus familiaris; set-up: dose 1 mg/kg, route oral; conditions: po
Summary of the method: (§2)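 Amorphous TFA salts given orally at 1 mg/kg in 1% methocel to beagle dogs (n = 2). Blood sampled over 8 h post dose plus a final 24 h sample. Drug isolated from plasma by solid-phase extraction and quantified by LC–MS/MS against a standard curve. AUC and t1/2 derived from the concentration–time curve.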

Rattus norvegicus [4] = experiment: Percent free rat plasma protein binding after administration of the compound; format: functional
[5] = Area under the curve in dog when administered 1 mg/kg perorally; format: ADME, organism-based, Canis lupus familiaris; set-up: dose 1 mg/kg, route oral; conditions: in vivo, po; summary of the method: as §2
Rattus norvegicus [6] = experiment: Effect (10 ug/kg/min) on FeCl3 induced clot formation on carotid artery, expressed as no. of vessel occlusions out of 6 rats; format: functional; summary of the method: as §1

| Structure (SMILES) | Ki (Prothrombin) [nM] | Activity [1] [%] | Activity (Rattus norvegicus [2]) | half-life [3] [h] | Activity (Rattus norvegicus [4]) [%] | AUC [5] [µM·h] | Activity (Rattus norvegicus [6]) |
| --- | --- | --- | --- | --- | --- | --- | --- |
| NCc1ccc(Cl)cc1CNC(=O)[C@@H]1CCCN1C(=O)CO | 0.5 | 1 | 4 | 13 | 9 | 30 | – |
| CC(C)(C1CC1)[C@@H](O)C(=O)N1CC[C@H]1C(=O)NCc1cc(Cl)ccc1CN | 3.7 | 11 | 0 | 4.7 | 17 | 11 | – |
| C[C@](O)(C(=O)N1CCC[C@H]1C(=O)NCc1cc(Cl)ccc1CN)c1ccccc1 | 4.7 | – | – | 3.1 | – | 21 | – |
| NCc1ccc(Cl)cc1CNC(=O)[C@@H]1CCCN1C(=O)[C@@H](O)c1ccccc1 | 80 | – | – | – | – | – | – |
| CC(C)(C)[C@@H](O)C(=O)N1CCC[C@H]1C(=O)NCc1cc(Cl)ccc1CN | 2.1 | 24 | – | 5.4 | 54 | 10 | 0 |
| NCc1ccc(Cl)cc1CNC(=O)[C@@H]1CCCN1C(=O)[C@H](O)c1ccccc1 | 0.9 | – | – | 2 | – | 1.4 | – |
| CC(C)[C@@H](O)C(=O)N1CCC[C@H]1C(=O)NCc1cc(Cl)ccc1CN | 5.6 | 63 | – | 4.2 | 60 | 4.9 | 2 |
| CC(C)(C)[C@@H](O)C(=O)N1CC[C@H]1C(=O)NCc1cc(Cl)ccc1CN | 5 | 21 | 0 | 3.4 | 26 | 3.5 | – |
| NCc1ccc(Cl)cc1CNC(=O)[C@@H]1CCCN1C(=O)[C@H](O)C1CCCCC1 | 0.27 | 4 | – | 2 | 36 | 1.7 | 0 |
| C[C@@](O)(C(=O)N1CCC[C@H]1C(=O)NCc1cc(Cl)ccc1CN)c1ccccc1 | 2.7 | 15 | – | 3.4 | 24 | 14 | 1 |
